The results in this text go back to ChEMBL document CHEMBL1142233, “Treatment of diabetes and atherosclerosis by inhibiting fatty-acid-binding protein aP2” (2007).

Test [1] deals with Mus musculus. In words: Effect on body weight in 5-week old apoE-/- C57BL/6J mouse fed on western diet and administered with 15 mg/kg/day, po drug at 12 week in 12-18 week late intervention study. It is filed as functional.
The test system of test [2] is Macrophage. Kind of test: Increase in cholesterol efflux in mouse aP2-/-R macrophage cells (re-expression of aP2) at 25 uM relative to control. It is filed as functional, cell-based. The essentials:
(§1)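 Macrophages loaded 24 h in RPMI with 5% LPDS, 1 μCi ml⁻¹ ³H-cholesterol and 50 μg ml⁻¹ acLDL, ± 25 μM inhibitor. Equilibrated 24 h in 0.2% fatty-acid-free BSA ± inhibitor, then 4 h ± APOA1 20 μg ml⁻¹. Efflux = medium ³H as % of total, per mg protein; mouse lines normalized to untreated aP2+/+.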

Test [3] relates to Mus musculus. In words: Effect on triglyceride level in 5-week old apoE-/- C57BL/6J mouse fed on western diet and administered with 15 mg/kg/day, po drug at 12 week in 12-18 week late intervention study. It is filed as functional. Put shortly: (§2)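 Male Apoe−/− mice on western diet (21% fat, 0.21% cholesterol) from 4–5 weeks of age. Oral gavage for 6 weeks from age 5 or 12 weeks; vehicle 10% 1-methyl-2-pyrrolidone, 5% cremophor EL with ethanol in water. Blood taken after 6 h fast before and after treatment. Glucose by meter; insulin by ELISA; lipids and glycerol colorimetric.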

The subject of test [4] is Mus musculus. Kind of test: Effect on free fatty acid level in 5-week old apoE-/- C57BL/6J mouse fed on western diet and 15 mg/kg/day, po drug simultaneously in 5-11 week early intervention study. It is filed as functional. Put shortly:
as §2

Test [5] relates to Mus musculus. In words: Reduction of total liver triglyceride level in ob/ob mouse at 40 mg/kg/day, po. It is filed as functional, organism-based. Put shortly: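 Male ob/ob mice were gavaged with 40 mg kg⁻¹ d⁻¹ or vehicle for 6 weeks from 8 weeks of age, n = 6 per group. Total liver lipids were extracted by the Bligh–Dyer method and triglyceride content was determined.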
The species named for test [6] is Mus musculus. In words: Decrease in glucose level in wild type mouse fed on high fat diet after 4 weeks by glucose tolerance test relative to control. It is filed as functional, organism-based. Put shortly:
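Wild-type C57BL/6J mice on 60% fat diet from 4 weeks of age, gavaged with 40 mg kg⁻¹ d⁻¹ or vehicle for 4 weeks starting at 20 weeks of age. Glucose tolerance tested with 1.5 g kg⁻¹ intraperitoneal glucose after an overnight fast.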

Test [7] concerns Mus musculus. Kind of test: Attenuation of JNK1 activity in ob/ob mouse adipose tissue at 40 mg/kg/day, po. It is filed as functional. Put shortly: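 Adipose lysate from male ob/ob mice (oral gavage 6 weeks from 8 weeks of age) immunoprecipitated with JNK1 antibody and protein A beads. Beads incubated with 10 μCi ³²P γATP, 10 μM ATP and 5 μg c-jun fusion protein at 30 °C for 20 min, then Laemmli stop.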

The subject of test [8] is Mus musculus. Kind of test: Effect on adiponectin level in 5-week old apoE-/- C57BL/6J mouse fed on western diet and administered with 15 mg/kg/day, po drug at 12 week in 12-18 week late intervention study. It is filed as functional. Put shortly:
as §2

Test [9] concerns Macrophage. In words: Increase in cholesterol efflux in mouse aP2+/+ macrophage cells at 25 uM relative to control. It is filed as functional, cell-based. The essentials:
as §1

For test [10], the system named is Mus musculus. In words: Increase in free fatty acid level in ob/ob mouse at 40 mg/kg/day, po after 6 weeks relative to control. It is filed as functional. Put shortly:
(§3)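 Male ob/ob mice given oral gavage daily for 6 weeks from 8 weeks old, n = 6 per group. Blood taken after 6 h fast before and after treatment; fed glucose taken at week 2. Glucose by meter on 3 μl whole blood, insulin by ultrasensitive ELISA, cholesterol, FFA and glycerol by colorimetric microplate assays.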

In test [11] the test system is Mus musculus. In words: Effect on cholesterol level in 5-week old apoE -/- C57BL/6J mouse fed on western diet and 15 mg/kg/day, po drug simultaneously in 5-11 week early intervention study. It is filed as functional. The essentials:
as §2

The test system of test [12] is Macrophage. Kind of test: Reduction in total cholesterol ester content in mouse aP2+/+ macrophage cells at 25 uM relative to control. It is filed as functional, cell-based.
Test [13] deals with Mus musculus. Kind of test: Effect on triglyceride level in 5-week old apoE-/- C57BL/6J mouse fed on western diet and 15 mg/kg/day, po drug simultaneously in 5-11 week early intervention study. It is filed as functional. Put shortly:
as §2

Test [14] deals with Mus musculus. In words: Increase in glucose metabolism in ob/ob mouse at 40 mg/kg/day, po after 4 weeks by glucose tolerance test. It is filed as functional, organism-based. The essentials:
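Male ob/ob mice after 4 weeks of daily 40 mg kg⁻¹ oral gavage (started at 8 weeks), n = 6 per group. Glucose tolerance tested with 0.5 g kg⁻¹ intraperitoneal glucose after an overnight fast.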

Test [15] relates to Mus musculus. Kind of test: Increase in insulin sensitivity in ob/ob mouse at 40 mg/kg/day, po after 5 weeks by insulin tolerance test. It is filed as functional, organism-based. The essentials:
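Male ob/ob mice, from 8 weeks of age, got 40 mg kg⁻¹ d⁻¹ of the inhibitor or vehicle by oral gavage for 6 weeks. After 5 weeks of treatment and a 6 h fast, insulin was given intraperitoneally (2 IU kg⁻¹). Blood glucose was read with a glucose meter on 3 μl whole blood. Vehicle and treated groups had n = 6 each.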

The test system of test [16] is Mus musculus. Kind of test: Inhibition of aP2 in 5-week old apoE-/- C57BL/6J mouse fed on western diet and administered with 15 mg/kg/day, po drug at 12 week in late intervention study assessed as reduction of atherosclerotic lesion in en face aorta relative to control. It is filed as functional. Also on record: scale not given: the % may be the effect or the level left. Put shortly: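 Male Apoe⁻/⁻ C57BL/6J mice were fed a western diet (21% fat, 0.21% cholesterol) from 4–5 weeks of age. They were gavaged for 6 weeks with 15 mg kg⁻¹ d⁻¹ in vehicle (10% 1-methyl-2-pyrrolidone, 5% cremophor EL with ethanol, in water), starting at 5 weeks (early) or 12 weeks (late). Perfusion-fixed, pinned-out aortas were stained with Sudan IV and lesion area was quantified.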

The subject of test [17] is Mus musculus. Kind of test: Decrease in F4/80 (Emr1) expression in ob/ob mouse adipose tissue at 40 mg/kg/day, po. It is filed as functional, organism-based.
Test [18] has as its system Mus musculus. Kind of test: Decrease in blood glucose level in fed ob/ob mouse at 40 mg/kg/day, po after 2 weeks. It is filed as functional, organism-based. Put shortly: as §3
Test [19] concerns Macrophage. Kind of test: Reduction of IL1-beta expressed in mouse aP2+/+ macrophage cells relative to control. It is filed as functional, cell-based. The essentials:
(§4)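 Mouse aP2⁺/⁺ and aP2-reconstituted aP2⁻/⁻ macrophage lines were grown in RPMI with FBS or 5% LPDS, with inhibitor in DMSO or vehicle. Mcp-1, Il1β, Il6 and Tnf mRNA were measured by SYBR Green qRT-PCR (annealing at 58 °C, 50 cycles), normalized to 18s rRNA and then to untreated cells. Mean ± s.e.m.; at least triplicate.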

Test [20] deals with Mus musculus. Kind of test: Effect on adiponectin level in 5-week old apoE-/- C57BL/6J mouse fed on western diet and 15 mg/kg/day, po drug simultaneously in 5-11 week early intervention study. It is filed as functional. The essentials:
as §2

The nature of test [21]: Reduction of TNF expression in mouse aP2+/+ macrophage cells relative to control. It is filed as functional, cell-based. Put shortly: as §4
Test [22] deals with Mus musculus. Kind of test: Effect on body weight in 5-week old apoE-/- C57BL/6J mouse fed on western diet and 15 mg/kg/day, po drug simultaneously in 5-11 week early intervention study. It is filed as functional.
Test [23] deals with Mus musculus. In words: Increase in insulin-stimulated IRbeta tyrosine 1162/1163 phosphorylation in ob/ob mouse adipose tissue at 40 mg/kg/day, po relative to control. It is filed as functional, organism-based. Put shortly: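 Male ob/ob mice were dosed by oral gavage at 40 mg kg⁻¹ d⁻¹ or with vehicle. After 6 h food withdrawal and tribromoethanol anaesthesia, insulin (2 IU kg⁻¹) or PBS went into the portal vein. Adipose tissue was taken 3 min later, lysed and immunoblotted for IRβ pTyr1162/1163, AKT pSer473 and total proteins. Signals were quantified by densitometry.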

Each structure is given as a SMILES string. Active and inactive are the calls of the source. The rule behind the calls is not given here.

Take `CCc1c(-c2ccccc2)c(-c2ccccc2)nn1-c1ccccc1-c1cccc(OCC(=O)O)c1`: the Activity was determined as 37 g in test [1]; 410.7 mg/dL in [3]; 2 mM in test [4]; 40% in test [7]; 5.78 µg/mL in test [8]; 0.9 mM in test [10]. For the same molecule, the Activity in [11] was 1465.3 mg/dL; in [13], 213.6 mg/dL; in test [16], 51%; in [20], 8.59 µg/mL; in test [22] it was 30.3 g. For the same molecule, the result in [2], in test [5], in test [6], in test [9], in test [12] and in test [14] was Active. For the same molecule, the outcome in test [15], in test [17], in test [18], in [19], in [21] and in test [23] was Active.
